Source: ChEMBL document CHEMBL4138211, “Regio- and stereoselective synthesis of dispirooxindole-pyrrolocarbazole hybrids via 1,3-dipolar cycloaddition reactions: Cytotoxic activity and SAR studies” (Eur J Med Chem, 2018)
Active and inactive are the calls of the source. No cut-off for these calls is given here.

What was measured:
[1] = tested on: MCF7; test: Induction of apoptosis in human MCF7 cells assessed as necrotic cells at 10 uM after 6 hrs by Annexin V-FITC/propidium iodide staining based flow cytometry (reference value: 0.0%); format: functional
In short: (§1)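 Cells at 1×10⁵/mL exposed to 5, 10 or 20 μM (printed as μM/ml) for 6 h, with an untreated control. Harvested, PBS-washed and trypsinised, then spun at 200×g for 10 min. Stained with annexin V-FITC/propidium iodide for 10-15 min at 25 °C. Quadrant analysis gives live, early apoptotic, late apoptotic and necrotic fractions.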

[2] = tested on: A549; test: Induction of apoptosis in human A549 cells assessed as early apoptotic cells at 20 uM after 6 hrs by Annexin V-FITC/propidium iodide staining based flow cytometry (reference value: 0.77%); format: functional; in short: as §1
[3] = tested on: MCF7; test: Induction of apoptosis in human MCF7 cells assessed as necrotic cells at 5 uM after 6 hrs by Annexin V-FITC/propidium iodide staining based flow cytometry (reference value: 0.0%); format: functional; in short: as §1
[4] = tested on: A549; test: Induction of apoptosis in human A549 cells assessed as viable cells at 5 uM after 6 hrs by Annexin V-FITC/propidium iodide staining based flow cytometry (reference value: 99.23%); format: functional; conditions: A549, 6 h, read-out: Activity; in short: as §1
[5] = tested on: MCF7; test: Induction of apoptosis in human MCF7 cells assessed as damaged cell membranes by acridine orange/ethidium bromide staining-based fluorescence microscopic analysis; format: functional
In short: (§2)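 Treated cells collected and washed in PBS (pH 7.2). Stained with a 1:1 AO/EtBr mixture (each dye […] in water) and held 2 min. Washed twice in PBS and viewed by fluorescence microscopy at 400× with 480 nm excitation. Green intact-membrane cells distinguished from orange/red membrane-damaged cells.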

[6] = tested on: MCF7; test: Induction of apoptosis in human MCF7 cells assessed as early apoptotic cells at 10 uM after 6 hrs by Annexin V-FITC/propidium iodide staining based flow cytometry (reference value: 0.88%); format: functional; in short: as §1
[7] = tested on: MCF7; test: Induction of apoptosis in human MCF7 cells assessed as increase in late apoptotic cells after 6 hrs by Annexin V-FITC/propidium iodide staining based flow cytometry; format: functional, cell-based; in short: as §1
[8] = tested on: MCF7; test: Induction of apoptosis in human MCF7 cells assessed as nuclear fragmentation after 24 hrs by DAPI staining-based fluorescence microscopic analysis; format: functional, cell-based
In short: (§3)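 Cells plated on glass coverslips and treated for 24 h, then fixed. Permeabilised with 0.2% Triton X-100 for 10 min at room temperature. DAPI applied for 3 min under a coverslip. Nuclei inspected by fluorescence microscopy for condensed chromatin and fragmentation, against untreated cells.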

[9] = tested on: MCF7; test: Induction of apoptosis in human MCF7 cells assessed as late apoptotic cells at 20 uM after 6 hrs by Annexin V-FITC/propidium iodide staining based flow cytometry (reference value: 0.0%); format: functional; in short: as §1
[10] = tested on: MCF7; test: Induction of apoptosis in human MCF7 cells assessed as late apoptotic cells at 5 uM after 6 hrs by Annexin V-FITC/propidium iodide staining based flow cytometry (reference value: 0.0%); format: functional; in short: as §1
[11] = tested on: MCF7; test: Antiproliferative activity against human MCF7 cells after 48 hrs by MTT assay; format: functional, cell-based
In short: (§4)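 Cells grown 1×10⁴/well for 48 h to about 75% confluence. Medium then replaced with fresh medium containing serially diluted compounds, followed by a further 48 h. MTT added for 4 h at 37 °C and formazan dissolved in DMSO for 10 min. OD read at 620 nm. IC50 taken from the viability–concentration survival curve. Three independent experiments, each in triplicate.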

[12] = tested on: MCF7; test: Induction of apoptosis in human MCF7 cells assessed as necrotic cells at 20 uM after 6 hrs by Annexin V-FITC/propidium iodide staining based flow cytometry (reference value: 0.0%); format: functional; in short: as §1
[13] = tested on: A549; test: Antiproliferative activity against human A549 cells after 48 hrs by MTT assay; format: functional, cell-based; in short: as §4
[14] = tested on: A549; test: Induction of apoptosis in human A549 cells assessed as late apoptotic cells at 10 uM after 6 hrs by Annexin V-FITC/propidium iodide staining based flow cytometry (reference value: 0.0%); format: functional; in short: as §1
[15] = tested on: MCF7; test: Induction of apoptosis in human MCF7 cells assessed as viable cells at 20 uM after 6 hrs by Annexin V-FITC/propidium iodide staining based flow cytometry (reference value: 99.12%); format: functional; conditions: MCF7, 6 h, read-out: Activity; in short: as §1
[16] = tested on: A549; test: Induction of apoptosis in human A549 cells assessed as necrotic cells at 20 uM after 6 hrs by Annexin V-FITC/propidium iodide staining based flow cytometry (reference value: 0.0%); format: functional; in short: as §1
[17] = tested on: A549; test: Induction of apoptosis in human A549 cells assessed as viable cells at 20 uM after 6 hrs by Annexin V-FITC/propidium iodide staining based flow cytometry (reference value: 99.23%); format: functional; conditions: A549, 6 h, read-out: Activity; in short: as §1
[18] = tested on: MCF7; test: Induction of apoptosis in human MCF7 cells assessed as viable cells at 5 uM after 6 hrs by Annexin V-FITC/propidium iodide staining based flow cytometry (reference value: 99.12%); format: functional; conditions: MCF7, 6 h, read-out: Activity; in short: as §1
[19] = tested on: A549; test: Induction of apoptosis in human A549 cells assessed as increase in late apoptotic cells after 6 hrs by Annexin V-FITC/propidium iodide staining based flow cytometry; format: functional, cell-based; in short: as §1
[20] = tested on: A549; test: Induction of apoptosis in human A549 cells assessed as necrotic cells at 5 uM after 6 hrs by Annexin V-FITC/propidium iodide staining based flow cytometry (reference value: 0.0%); format: functional; in short: as §1
[21] = tested on: A549; test: Induction of apoptosis in human A549 cells assessed as nuclear fragmentation after 24 hrs by DAPI staining-based fluorescence microscopic analysis; format: functional, cell-based; in short: as §3
[22] = tested on: MCF7; test: Induction of apoptosis in human MCF7 cells assessed as increase in early apoptotic cells after 6 hrs by Annexin V-FITC/propidium iodide staining based flow cytometry; format: functional, cell-based; in short: as §1
[23] = tested on: A549; test: Induction of apoptosis in human A549 cells assessed as viable cells at 10 uM after 6 hrs by Annexin V-FITC/propidium iodide staining based flow cytometry (reference value: 99.23%); format: functional; conditions: A549, 6 h, read-out: Activity; in short: as §1
[24] = tested on: MCF7; test: Induction of apoptosis in human MCF7 cells assessed as nuclear condensation by acridine orange/ethidium bromide staining-based fluorescence microscopic analysis; format: functional, cell-based; in short: as §2
[25] = tested on: MCF7; test: Induction of apoptosis in human MCF7 cells assessed as late apoptotic cells at 10 uM after 6 hrs by Annexin V-FITC/propidium iodide staining based flow cytometry (reference value: 0.0%); format: functional; in short: as §1
[26] = tested on: MCF7; test: Induction of apoptosis in human MCF7 cells assessed as formation of floating cells after 24 hrs by brightfield inverted light microscopic analysis; format: functional, cell-based
[27] = tested on: MCF7; test: Induction of apoptosis in human MCF7 cells assessed as membrane blebbing after 24 hrs by brightfield inverted light microscopic analysis; format: functional, cell-based
[28] = tested on: A549; test: Induction of apoptosis in human A549 cells assessed as late apoptotic cells at 20 uM after 6 hrs by Annexin V-FITC/propidium iodide staining based flow cytometry (reference value: 0.0%); format: functional; in short: as §1
[29] = tested on: A549; test: Induction of apoptosis in human A549 cells assessed as membrane blebbing after 24 hrs by brightfield inverted light microscopic analysis; format: functional, cell-based
[30] = tested on: MCF7; test: Induction of apoptosis in human MCF7 cells assessed as viable cells at 10 uM after 6 hrs by Annexin V-FITC/propidium iodide staining based flow cytometry (reference value: 99.12%); format: functional; conditions: MCF7, 6 h, read-out: Activity; in short: as §1
[31] = tested on: A549; test: Induction of apoptosis in human A549 cells assessed as late apoptotic cells at 5 uM after 6 hrs by Annexin V-FITC/propidium iodide staining based flow cytometry (reference value: 0.0%); format: functional; in short: as §1
[32] = tested on: A549; test: Induction of apoptosis in human A549 cells assessed as increase in early apoptotic cells after 6 hrs by Annexin V-FITC/propidium iodide staining based flow cytometry; format: functional, cell-based; in short: as §1
[33] = tested on: A549; test: Induction of apoptosis in human A549 cells assessed as necrotic cells at 10 uM after 6 hrs by Annexin V-FITC/propidium iodide staining based flow cytometry (reference value: 0.0%); format: functional; in short: as §1
[34] = tested on: MCF7; test: Induction of apoptosis in human MCF7 cells by acridine orange/ethidium bromide staining-based fluorescence microscopic analysis; format: functional, cell-based; in short: as §2
[35] = tested on: MCF7; test: Induction of apoptosis in human MCF7 cells assessed as early apoptotic cells at 20 uM after 6 hrs by Annexin V-FITC/propidium iodide staining based flow cytometry (reference value: 0.88%); format: functional; in short: as §1
[36] = tested on: A549; test: Induction of apoptosis in human A549 cells by acridine orange/ethidium bromide staining-based fluorescence microscopic analysis; format: functional, cell-based; in short: as §2
[37] = tested on: A549; test: Induction of apoptosis in human A549 cells assessed as early apoptotic cells at 5 uM after 6 hrs by Annexin V-FITC/propidium iodide staining based flow cytometry (reference value: 0.77%); format: functional; in short: as §1
[38] = tested on: MCF7; test: Induction of apoptosis in human MCF7 cells assessed as cell shrinkage after 24 hrs by brightfield inverted light microscopic analysis; format: functional, cell-based
[39] = tested on: A549; test: Induction of apoptosis in human A549 cells assessed as formation of floating cells after 24 hrs by brightfield inverted light microscopic analysis; format: functional, cell-based
[40] = tested on: MCF7; test: Induction of apoptosis in human MCF7 cells assessed as early apoptotic cells at 5 uM after 6 hrs by Annexin V-FITC/propidium iodide staining based flow cytometry (reference value: 0.88%); format: functional; in short: as §1
[41] = tested on: A549; test: Induction of apoptosis in human A549 cells assessed as early apoptotic cells at 10 uM after 6 hrs by Annexin V-FITC/propidium iodide staining based flow cytometry (reference value: 0.77%); format: functional; in short: as §1
[42] = tested on: A549; test: Induction of apoptosis in human A549 cells assessed as cell shrinkage after 24 hrs by brightfield inverted light microscopic analysis; format: functional, cell-based

IC50 ([11]; MCF7, 48 h): 13 µM
IC50 ([13]; A549, 48 h): 14 µM
SMILES: O=C1Nc2ccccc2[C@]12N[C@H](c1ccccc1)[C@H](c1cccs1)[C@@]21CCc2c([nH]c3ccc(Cl)cc23)C1=O
Activity [1]: 0.98%
Activity [2]: 32.15%
Activity [3]: 1.81%
viability at 5 µM [4]: 63.2%
Activity [5]: Active
Activity [6]: 23.3%
Activity [7]: Dose-dependent effect
Activity [8]: Active
Activity [9]: 30.2%
Activity [10]: 7.55%
Activity [11]: Dose-dependent effect
Activity [12]: 1.12%
Activity [13]: Dose-dependent effect
Activity [14]: 7.65%
viability at 20 µM [15]: 35.1%
Activity [16]: 1.85%
viability at 20 µM [17]: 37.3%
viability at 5 µM [18]: 82.5%
Activity [19]: Dose-dependent effect
Activity [20]: 1.15%
Activity [21]: Active
Activity [22]: Dose-dependent effect
viability at 10 µM [23]: 72.2%
Activity [24]: Active
Activity [25]: 12.82%
Activity [26]: Dose-dependent effect
Activity [27]: Dose-dependent effect
Activity [28]: 28.7%
Activity [29]: Dose-dependent effect
viability at 10 µM [30]: 62.9%
Activity [31]: 6.7%
Activity [32]: Dose-dependent effect
Activity [33]: 2.81%
Activity [34]: Active
Activity [35]: 33.56%
Activity [36]: Active
Activity [37]: 28.95%
Activity [38]: Dose-dependent effect
Activity [39]: Dose-dependent effect
Activity [40]: 8.19%
Activity [41]: 17.35%
Activity [42]: Dose-dependent effect
